Measured values reported in ChEMBL document CHEMBL2150929, “Lipidated peptidomimetics with improved antimicrobial activity” (ACS Med Chem Lett, 2012).
Values after ≈ are worked out from the molar mass of the structure shown. Active and inactive are the calls of the source. The calls are words filed in the database; no cut-off is given here.

How the values were obtained:
[1] = Toxicity in RBC assessed as hemolysis; type: cell-based, Erythrocyte; conditions: for HC10: erythrocyte; for HC50: red blood cells (RBC)
Outline: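 Hemolysis of red blood cells measured over a concentration range. H10 and H50 are the concentrations giving 10% and 50% hemolysis.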

Bacillus subtilis = assay: Antimicrobial activity against Bacillus subtilis BR151 after 24 hrs by broth micro-dilution method; type: functional; conditions: BR151, 24 h
Staphylococcus aureus = assay: Antimicrobial activity against methicillin-resistant Staphylococcus aureus ATCC 33592 after 24 hrs by broth micro-dilution method; type: functional; conditions: ATCC 33592, 24 h
Outline: (§1)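 MIC read as the lowest concentration giving complete inhibition of bacterial growth after 24 h of incubation. Pexiganan and a linear α-AApeptide were run alongside as positive controls.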

Enterococcus faecalis = assay: Antimicrobial activity against Vancomycin-resistant Enterococcus faecalis ATCC 700802 after 24 hrs by broth micro-dilution method; type: functional; conditions: ATCC 700802, 24 h; outline: as §1
[2] = test system: Staphylococcus epidermidis; assay: Antimicrobial activity against methicillin-resistant Staphylococcus epidermidis RP62A after 24 hrs by broth micro-dilution method; type: functional; outline: as §1
Escherichia coli [3] = assay: Antimicrobial activity against Escherichia coli JM109 after 24 hrs by broth micro-dilution method; type: functional; conditions: JM109, 24 h
Klebsiella pneumoniae = assay: Antimicrobial activity against Klebsiella pneumoniae ATCC 13383 after 24 hrs by broth micro-dilution method; type: functional; conditions: ATCC 13383, 24 h
Pseudomonas aeruginosa = assay: Antimicrobial activity against Pseudomonas aeruginosa ATCC 27853 after 24 hrs by broth micro-dilution method; type: functional; conditions: ATCC 27853, 24 h
Candida albicans = assay: Antimicrobial activity against Candida albicans ATCC 10231 after 48 hrs by broth micro-dilution method; type: functional; conditions: ATCC 10231, 48 h
Escherichia coli [4] = assay: Induction of membrane disruption in Escherichia coli JM109 at 10 ug/ml after 2 hrs by Propidium iodide-staining based fluorescence microscopy; type: functional, organism-based
Outline: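 E. coli exposed to 10 μg/mL for 2 h, then stained with DAPI, which labels all cells, and propidium iodide, which enters cells with damaged membranes. Red PI fluorescence imaged by fluorescence microscopy against untreated controls.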

CCCCCCCCCCCCCCCC(=O)NCCN(C(=O)CCc1ccccc1)[C@@H](CCCCN)C(=O)NCCN(C(=O)CCc1ccccc1)[C@@H](CCCCN)C(N)=O
HC10 [1]: > 500 µg/mL
HC50 [1]: > 500 µg/mL
MIC (Bacillus subtilis): 4 mg/L (≈ 4.64 µM)
MIC (Staphylococcus aureus): 8 mg/L (≈ 9.28 µM)
MIC (Enterococcus faecalis): 3 mg/L (≈ 3.48 µM)
MIC [2]: 15 mg/L (≈ 17.4 µM)
MIC (Escherichia coli [3]): > 50 mg/L
MIC (Klebsiella pneumoniae): > 50 mg/L
MIC (Pseudomonas aeruginosa): > 50 mg/L
MIC (Candida albicans): 2 mg/L (≈ 2.32 µM)

CCCCCCCCCCCCCCCC(=O)NCCN(C(=O)CCCN)[C@@H](Cc1ccccc1)C(=O)NCCN(C(=O)CCCN)[C@@H](Cc1ccccc1)C(=O)NCCN(C(=O)CCCN)[C@@H](Cc1ccccc1)C(=O)NCCN(C(=O)CCCN)[C@@H](Cc1ccccc1)C(=O)NCCN(C(=O)CCCN)[C@@H](Cc1ccccc1)C(N)=O
HC10 [1]: 20 µg/mL
HC50 [1]: 250 µg/mL
MIC (Bacillus subtilis): 4 mg/L (≈ 2.45 µM)
MIC (Staphylococcus aureus): 8 mg/L (≈ 4.9 µM)
MIC (Enterococcus faecalis): 4 mg/L (≈ 2.45 µM)
MIC [2]: 10 mg/L (≈ 6.13 µM)
MIC (Escherichia coli [3]): 4 mg/L (≈ 2.45 µM)
MIC (Klebsiella pneumoniae): 8 mg/L (≈ 4.9 µM)
MIC (Pseudomonas aeruginosa): 12 mg/L (≈ 7.35 µM)
MIC (Candida albicans): 4 mg/L (≈ 2.45 µM)
Activity (Escherichia coli [4]): Active

CCCCCCCCCCCCCCCC(=O)NCCN(C(=O)CCC(C)C)[C@@H](CCCCN)C(=O)NCCN(C(=O)CCC(C)C)[C@@H](CCCCN)C(N)=O
HC10 [1]: > 500 µg/mL
HC50 [1]: > 500 µg/mL
MIC (Bacillus subtilis): 2 mg/L (≈ 2.52 µM)
MIC (Staphylococcus aureus): 5 mg/L (≈ 6.3 µM)
MIC (Enterococcus faecalis): 1 mg/L (≈ 1.26 µM)
MIC [2]: 10 mg/L (≈ 12.6 µM)
MIC (Escherichia coli [3]): > 50 mg/L
MIC (Klebsiella pneumoniae): > 50 mg/L
MIC (Pseudomonas aeruginosa): > 50 mg/L
MIC (Candida albicans): 2 mg/L (≈ 2.52 µM)

CCCCCCCCCCCCCCCC(=O)NCCN(C(C)=O)[C@@H](C)C(=O)NCCN(C(C)=O)[C@@H](C)C(=O)NCCN(C(=O)CCCN)[C@@H](CCCCN)C(=O)NCCN(C(=O)CCCN)[C@@H](CCCCN)C(=O)NCCN(C(=O)CCCN)[C@@H](CCCCN)C(N)=O
HC10 [1]: 100 µg/mL
HC50 [1]: > 500 µg/mL
MIC (Bacillus subtilis): 4 mg/L (≈ 2.99 µM)
MIC (Staphylococcus aureus): 8 mg/L (≈ 5.98 µM)
MIC (Enterococcus faecalis): 20 mg/L (≈ 15 µM)
MIC [2]: 10 mg/L (≈ 7.48 µM)
MIC (Escherichia coli [3]): 4 mg/L (≈ 2.99 µM)
MIC (Klebsiella pneumoniae): 20 mg/L (≈ 15 µM)
MIC (Pseudomonas aeruginosa): 10 mg/L (≈ 7.48 µM)
MIC (Candida albicans): 10 mg/L (≈ 7.48 µM)

CCCCCCCCCCCCCCCC(=O)NCCN(C(C)=O)[C@@H](C)C(=O)NCCN(C(C)=O)[C@@H](C)C(=O)NCCN(C(=O)CCCN)[C@@H](Cc1ccccc1)C(=O)NCCN(C(=O)CCCN)[C@@H](Cc1ccccc1)C(=O)NCCN(C(=O)CCCN)[C@@H](Cc1ccccc1)C(N)=O
HC10 [1]: 40 µg/mL
HC50 [1]: 400 µg/mL
MIC (Bacillus subtilis): 2 mg/L (≈ 1.43 µM)
MIC (Staphylococcus aureus): 4 mg/L (≈ 2.87 µM)
MIC (Enterococcus faecalis): 4 mg/L (≈ 2.87 µM)
MIC [2]: 4 mg/L (≈ 2.87 µM)
MIC (Escherichia coli [3]): 30 mg/L (≈ 21.5 µM)
MIC (Klebsiella pneumoniae): 8 mg/L (≈ 5.74 µM)
MIC (Pseudomonas aeruginosa): 8 mg/L (≈ 5.74 µM)
MIC (Candida albicans): 20 mg/L (≈ 14.3 µM)

CCCCCCCCCCCCCCCC(=O)NCCN(C(=O)CCCN)[C@@H](Cc1ccccc1)C(=O)NCCN(C(=O)CCCN)[C@@H](Cc1ccccc1)C(=O)NCCN(C(=O)CCCN)[C@@H](Cc1ccccc1)C(N)=O
HC10 [1]: 50 µg/mL
HC50 [1]: 300 µg/mL
MIC (Bacillus subtilis): 2 mg/L (≈ 1.85 µM)
MIC (Staphylococcus aureus): 4 mg/L (≈ 3.7 µM)
MIC (Enterococcus faecalis): 4 mg/L (≈ 3.7 µM)
MIC [2]: 8 mg/L (≈ 7.4 µM)
MIC (Escherichia coli [3]): 8 mg/L (≈ 7.4 µM)
MIC (Klebsiella pneumoniae): > 50 mg/L
MIC (Pseudomonas aeruginosa): 20 mg/L (≈ 18.5 µM)
MIC (Candida albicans): 3 mg/L (≈ 2.77 µM)

CCCCCCCCCCCCCCCC(=O)NCCN(C(=O)CCc1ccccc1)[C@@H](CCCCN)C(=O)NCCN(C(=O)CCc1ccccc1)[C@@H](CCCCN)C(=O)NCCN(C(=O)CCc1ccccc1)[C@@H](CCCCN)C(N)=O
HC10 [1]: 15 µg/mL
HC50 [1]: 150 µg/mL
MIC (Bacillus subtilis): 2 mg/L (≈ 1.72 µM)
MIC (Staphylococcus aureus): 8 mg/L (≈ 6.86 µM)
MIC (Enterococcus faecalis): 10 mg/L (≈ 8.58 µM)
MIC [2]: 20 mg/L (≈ 17.2 µM)
MIC (Escherichia coli [3]): > 50 mg/L
MIC (Klebsiella pneumoniae): > 50 mg/L
MIC (Pseudomonas aeruginosa): > 50 mg/L
MIC (Candida albicans): > 50 mg/L

H-GIGKFLKKAKKFGKAFVKILKK-NH2 [PEXIGANAN]
HC10 [1]: 181 µg/mL
HC50 [1]: 495 µg/mL
MIC (Bacillus subtilis): 4 mg/L
MIC (Staphylococcus aureus): 16 mg/L
MIC (Enterococcus faecalis): 32 mg/L
MIC [2]: 8 mg/L
MIC (Escherichia coli [3]): 8 mg/L
MIC (Klebsiella pneumoniae): 8 mg/L
MIC (Pseudomonas aeruginosa): 8 mg/L
MIC (Candida albicans): 124 mg/L
